Laboratory results from ChEMBL document CHEMBL4024768, “Discovery and Optimization of Thiazolidinyl and Pyrrolidinyl Derivatives as Inhaled PDE4 Inhibitors for Respiratory Diseases” (J Med Chem, 2017).

How the values were obtained:
[1] = Inhibition of PDE4 in human U937 cell lysates assessed as residual cAMP after 2.5 mins by LANCE assay
[2] = Inhibition of PDE4 in human PBMC assessed as reduction in LPS-induced TNFalpha release after 18 hrs by quantitative ELISA
[3] = Protein binding in human plasma at 5 uM after 5 hrs by LC-MS/MS analysis; type: ADME, cell-free; conditions: read-out: PPB (converted)
[4] = Apparent permeability across apical to basolateral side in human Caco2 cells at 10 uM after 2 hrs by LC-MS/MS analysis; type: ADME, cell-based; conditions: Caco-2
[5] = Apparent permeability across basolateral to apical side in human Caco2 cells at 10 uM after 2 hrs by LC-MS/MS analysis; type: ADME, cell-based; conditions: Caco-2
[6] = Intrinsic clearance in human liver microsomes at 1 uM measured after 60 mins in presence NADPH by LC-MS/MS analysis; type: ADME, microsome; conditions: read-out: CLH
Outline: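 Compound at 1 μM with human liver microsomes (0.8 mg protein/mL) in Dulbecco's buffer pH 7.4, 1 mM NADPH, 37 °C, in duplicate. Sampled at 0, 5, 10, 20, 30 and 60 min, quenched with ice-cold acetonitrile, and unchanged compound measured by LC−MS/MS. No-NADPH controls; midazolam (1 μM) as phase I control.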

[7] = Intrinsic clearance in human hepatocytes assessed per million cells at 1 uM measured after 90 mins by LC-MS/MS analysis; type: ADME, cell-based, Hepatocyte; conditions: read-out: CLH
Outline: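 Compound at 1 μM with hepatocytes (1 million cells/mL) in Leibovitz L-15 at 37 °C, in duplicate. Sampled at 0, 10, 20, 30, 60 and 90 min, quenched with ice-cold acetonitrile, centrifuged, and unchanged compound measured by LC−MS/MS. Included 7-ethoxycoumarin and 7-hydroxycoumarin activity controls and cell-free medium controls.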

[8] = Metabolic stability in human lung S9 fraction assessed as compound remaining at 1 uM measured after 60 mins in presence of NADPH by LC-MS/MS analysis; type: ADME; conditions: read-out: Stability
[9] = Metabolic stability in human plasma assessed as compound remaining at 1 uM measured after 60 mins in presence of NADPH by LC-MS/MS analysis; type: ADME, cell-free; conditions: read-out: Stability

| Compound | IC50 [1] [nM] | IC50 [2] [nM] | fraction unbound at 5 h, 5 µM [3] | Papp A→B at 2 h, 10 µM [4] [×10⁻⁶ cm/s] | Papp B→A at 2 h, 10 µM [5] [×10⁻⁶ cm/s] | microsomal CLint at 1 µM [6] [µL/min/mg] | hepatocyte CLint at 1 µM [7] [µL/min/1e6 cells] | remaining at 1 h, 1 µM [8] [%] | remaining at 1 h, 1 µM [9] [%] |
| --- | --- | --- | --- | --- | --- | --- | --- | --- | --- |
| COCCS(=O)(=O)N1CCC[C@H]1C(=O)O[C@@H](Cc1c(Cl)c[n+]([O-])cc1Cl)c1ccc(OC(F)F)c(OCC2CC2)c1 (relative stereo) | 0.0442 | 0.31 |  |  |  |  |  |  |  |
| O=C(O[C@@H](Cc1c(Cl)c[n+]([O-])cc1Cl)c1ccc(OC(F)F)c(OCC2CC2)c1)[C@@H]1SCCN1S(=O)(=O)c1cccnc1 (relative stereo) | 0.061 | 0.07 |  |  |  |  |  |  |  |
| CN(C)C(=O)c1cccc(S(=O)(=O)N2CCCC[C@H]2C(=O)O[C@@H](Cc2c(Cl)c[n+]([O-])cc2Cl)c2ccc(OC(F)F)c(OCC3CC3)c2)c1 (relative stereo) | 0.056 | 0.012 | 0.0012 | 21.7 | 73.4 | 363 | 64.6 | 72.5 | 104 |
| COc1cc([C@H](Cc2c(Cl)c[n+]([O-])cc2Cl)OC(=O)[C@@H]2SCCN2S(=O)(=O)c2cccc(C(=O)N(C)C)c2)ccc1OC(F)F (relative stereo) | 0.014 | 0.032 |  |  |  |  |  |  |  |
| COc1ccc(S(=O)(=O)N2CCCC[C@H]2C(=O)O[C@@H](Cc2c(Cl)c[n+]([O-])cc2Cl)c2ccc(OC(F)F)c(OCC3CC3)c2)cc1C(=O)N(C)C (relative stereo) | 0.031 | 0.015 | 0.0023 | 13.2 | 68.4 | 244 | 33.2 | 59.7 | 88.2 |
| CN(C)C(=O)c1cccc(S(=O)(=O)N2CCC[C@@H](C(=O)O[C@@H](Cc3c(Cl)c[n+]([O-])cc3Cl)c3ccc(OC(F)F)c(OCC4CC4)c3)C2)c1 (relative stereo) | 0.031 | 0.12 |  |  |  |  |  |  |  |
| COc1ccc(S(=O)(=O)N2CCC[C@H]2C(=O)O[C@@H](Cc2c(Cl)c[n+]([O-])cc2Cl)c2ccc(OC(F)F)c(OCC3CC3)c2)cc1C(=O)N(C)C (relative stereo) | 0.0351 | 0.042 | 0.0032 | 0.5 | 12.5 | 365 | 56.7 | 71.6 | 101 |
| CN(C)C(=O)c1cccc(S(=O)(=O)N2CCS[C@H]2C(=O)O[C@H](Cc2c(Cl)c[n+]([O-])cc2Cl)c2ccc(OC(F)F)c(OCC3CC3)c2)c1 | 3.01 |  |  |  |  |  |  |  |  |
| O=C(O[C@@H](Cc1c(Cl)c[n+]([O-])cc1Cl)c1ccc(OC(F)F)c(OCC2CC2)c1)[C@@H]1CCCCN1S(=O)(=O)c1ccccc1 (relative stereo) | 0.094 | 0.203 |  |  |  |  |  |  |  |
| CNC(=O)c1cc(S(=O)(=O)N2CCS[C@H]2C(=O)O[C@@H](Cc2c(Cl)c[n+]([O-])cc2Cl)c2ccc(OC(F)F)c(OCC3CC3)c2)cn1C (relative stereo) | 0.025 | 0.03 | 0.0016 | 1.26 | 18.3 | 202 | 47.6 | 63.5 | 100 |
| CN(C)C(=O)c1cccc(S(=O)(=O)N2CCC[C@@H]2C(=O)O[C@@H](Cc2c(Cl)c[n+]([O-])cc2Cl)c2ccc(OC(F)F)c(OCC3CC3)c2)c1 (relative stereo) | 0.0533 | 0.38 |  |  |  |  |  |  |  |
| COCCS(=O)(=O)N1CCS[C@H]1C(=O)O[C@@H](Cc1c(Cl)c[n+]([O-])cc1Cl)c1ccc(OC(F)F)c(OCC2CC2)c1 (relative stereo) | 0.043 | 0.078 |  |  |  |  |  |  |  |
| O=C(O[C@@H](Cc1c(Cl)c[n+]([O-])cc1Cl)c1ccc(OC(F)F)c(OCC2CC2)c1)c1cccn1S(=O)(=O)c1ccccc1 | 0.825 |  |  |  |  |  |  |  |  |
| CN(C)C(=O)c1cccc(C(=O)N2CCS[C@H]2C(=O)O[C@@H](Cc2c(Cl)c[n+]([O-])cc2Cl)c2ccc(OC(F)F)c(OCC3CC3)c2)c1 |  | 0.57 |  |  |  |  |  |  |  |
| CS(=O)(=O)N1CCC[C@H]1C(=O)O[C@@H](Cc1c(Cl)c[n+]([O-])cc1Cl)c1ccc(OC(F)F)c(OCC2CC2)c1 (relative stereo) | 0.504 | 4.2 |  |  |  |  |  |  |  |
| COc1ccc(S(=O)(=O)N2CCC[C@H]2C(=O)O[C@@H](Cc2c(Cl)c[n+]([O-])cc2Cl)c2ccc(OC(F)F)c(OCC3CC3)c2)cc1OC (relative stereo) | 0.0324 | 0.36 |  |  |  |  |  |  |  |
